Experimental data from ChEMBL document CHEMBL1250428, “Identification of novel bacterial histidine biosynthesis inhibitors using docking, ensemble rescoring, and whole-cell assays” (Bioorg Med Chem, 2010).
Active and inactive are the calls of the source. No cut-off for these calls is given here.

How the values were obtained:
Staphylococcus aureus [1] = assay: Antibacterial activity against clinical isolate of Staphylococcus aureus assessed as growth inhibition at 10 mg/ml after 16 to 20 hrs; type: functional, organism-based
How it was run: (§1)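 Disc diffusion: sterile filter discs loaded with 10 µl of a 10 mg/ml compound solution were placed on evenly inoculated LB or minimal medium agar plates and incubated 16–20 h at 37 °C. Growth inhibition around each disc was scored qualitatively (weak, partial, or strong). Controls were 10 µl of 1 mg/ml ampicillin and DMSO.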

Staphylococcus aureus [2] = assay: Antibacterial activity against methicillin-resistant Staphylococcus aureus Mu50 assessed as growth inhibition at 10 mg/ml after 16 to 20 hrs; type: functional, organism-based
How it was run: (§2)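 Disc diffusion assay. Sterile filter discs soaked with 10 µl of a 10 mg/ml compound solution were placed on evenly inoculated LB or minimal medium agar, then incubated 16–20 h at 37 °C. Growth inhibition was scored by eye on a graded scale from strong inhibition through weak or partial inhibition to none. DMSO served as the negative control.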

Staphylococcus aureus [3] = assay: Antibacterial activity against methicillin-resistant Staphylococcus aureus USA300 assessed as growth inhibition at 10 mg/ml after 16 to 20 hrs; type: functional, organism-based; how it was run: as §2
Escherichia coli [4] = assay: Antibacterial activity against clinical isolate of Escherichia coli assessed as growth inhibition at 10 mg/ml after 16 to 20 hrs; type: functional, organism-based; how it was run: as §1
Escherichia coli [5] = assay: Antibacterial activity against Escherichia coli 1655 assessed as growth inhibition at 10 mg/ml after 16 to 20 hrs; type: functional, organism-based; how it was run: as §1
Pseudomonas aeruginosa [6] = assay: Antibacterial activity against Pseudomonas aeruginosa PAO1 assessed as growth inhibition at 10 mg/ml after 16 to 20 hrs; type: functional, organism-based; how it was run: as §1
[7] = Cytotoxicity against human CL1 cells expressing hTERT assessed as cell viability at 100 ug/ml after 24 hrs by MTT assay; type: cell-based
[8] = Cytotoxicity against human CL1 cells expressing hTERT assessed as cell viability at 100 ug/ml after 24 hrs by trypan blue exclusion assay; type: cell-based
Staphylococcus aureus [9] = assay: Antibacterial activity against methicillin-resistant Staphylococcus aureus Mu50 assessed as growth inhibition at 10 mg/ml after 16 to 20 hrs in presence of 0.2 mM L-histidine; type: functional, organism-based
How it was run: (§3)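 Histidine complementation disc assay. Discs soaked with 10 µl of a 10 mg/ml compound solution were placed on evenly inoculated minimal medium agar supplemented with 0.2 mM L-histidine, then incubated 16–20 h at 37 °C. Inhibition zones were scored by eye on a graded scale (strong, weak, partial, none).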

Staphylococcus aureus [10] = assay: Antibacterial activity against methicillin-resistant Staphylococcus aureus USA300 assessed as growth inhibition at 10 mg/ml after 16 to 20 hrs in presence of 0.2 mM L-histidine; type: functional, organism-based; how it was run: as §3
Escherichia coli [11] = assay: Antibacterial activity against Escherichia coli 1655 assessed as growth inhibition at 10 mg/ml after 16 to 20 hrs in presence of 0.2 mM L-histidine; type: functional, organism-based
How it was run: (§4)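 Histidine complementation: minimal medium agar plates were supplemented with 0.2mM L-histidine and evenly inoculated. Filter discs soaked with 10 µl of 10 mg/ml compound were applied, and plates were incubated 16–20 h at 37 °C. Inhibition was scored qualitatively. Ampicillin (10 µl, 1 mg/ml) and DMSO served as controls.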

Pseudomonas aeruginosa [12] = assay: Antibacterial activity against Pseudomonas aeruginosa PAO1 assessed as growth inhibition at 10 mg/ml after 16 to 20 hrs in presence of 0.2 mM L-histidine; type: functional, organism-based; how it was run: as §4
Staphylococcus aureus [13] = assay: Antibacterial activity against clinical isolate of Staphylococcus aureus assessed as growth inhibition at 1 mg/ml after 16 to 20 hrs; type: functional, organism-based
Staphylococcus aureus [14] = assay: Antibacterial activity against methicillin-resistant Staphylococcus aureus Mu50 assessed as growth inhibition at 1 mg/ml after 16 to 20 hrs; type: functional, organism-based
How it was run: (§5)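 Disc diffusion assay. Filter discs carrying 10 µl of a 1 mg/ml solution were placed on evenly inoculated LB or minimal medium agar plates, then incubated 16–20 h at 37 °C. Growth inhibition was scored by eye on a graded scale (strong, weak, partial, none).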

Staphylococcus aureus [15] = assay: Antibacterial activity against methicillin-resistant Staphylococcus aureus USA300 assessed as growth inhibition at 1 mg/ml after 16 to 20 hrs; type: functional, organism-based; how it was run: as §5
Escherichia coli [16] = assay: Antibacterial activity against clinical isolate of Escherichia coli assessed as growth inhibition at 1 mg/ml after 16 to 20 hrs; type: functional, organism-based
Escherichia coli [17] = assay: Antibacterial activity against Escherichia coli 1655 assessed as growth inhibition at 1 mg/ml after 16 to 20 hrs; type: functional, organism-based
Staphylococcus aureus [18] = assay: Antibacterial activity against methicillin-resistant Staphylococcus aureus Mu50 assessed as growth inhibition at 1 mg/ml after 16 to 20 hrs in presence of 0.2 mM L-histidine; type: functional, organism-based
How it was run: (§6)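 Discs carrying 10 µl of a 1 mg/ml solution were placed on evenly inoculated minimal medium agar containing 0.2 mM L-histidine, then incubated 16–20 h at 37 °C. Inhibition zones were scored by eye as strong, weak, partial or none.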

Staphylococcus aureus [19] = assay: Antibacterial activity against methicillin-resistant Staphylococcus aureus USA300 assessed as growth inhibition at 1 mg/ml after 16 to 20 hrs in presence of 0.2 mM L-histidine; type: functional, organism-based; how it was run: as §6
Escherichia coli [20] = assay: Antibacterial activity against Escherichia coli 1655 assessed as growth inhibition at 1 mg/ml after 16 to 20 hrs in presence of 0.2 mM L-histidine; type: functional, organism-based
Pseudomonas aeruginosa [21] = assay: Antibacterial activity against Pseudomonas aeruginosa PAO1 assessed as growth inhibition at 1 mg/ml after 16 to 20 hrs in presence of 0.2 mM L-histidine; type: functional, organism-based

SMILES | Activity (Staphylococcus aureus [1]) | Activity (Staphylococcus aureus [2]) | Activity (Staphylococcus aureus [3]) | Activity (Escherichia coli [4]) | Activity (Escherichia coli [5]) | Activity (Pseudomonas aeruginosa [6]) | Activity (Staphylococcus aureus [9]) | Activity (Staphylococcus aureus [10]) | Activity (Escherichia coli [11]) | Activity (Pseudomonas aeruginosa [12]) | also measured
CSCC[C@@H](NCC[C@H](O)c1ccccc1)C(=O)O | inactive | inactive | inactive | inactive | inactive | Active | – | – | – | – | –
Cc1c(OCC(=O)O)ccc2c(-c3ccccc3)cc(=O)oc12 | Active | Active | Active | Active | Active | Active | – | – | – | – | Activity [7]: Non-toxic; Activity [8]: Non-toxic
O=C1Nc2ccc(Cl)cc2C(c2cccc(O)c2)=N[C@H]1O | – | Active | Active | – | Active | Active | – | – | – | – | –
CCN(CCc1ccccc1)C(=O)CSc1ncccc1C(=O)O | – | – | – | – | Active | – | inactive | inactive | Active | Active | –
O=C(O)c1ccc([C@H](O)[C@@H](O)c2ccccc2)cc1 | Active | Active | Active | – | Active | inactive | – | – | – | – | Activity [8]: Toxic
CCCCc1cc(=O)oc2c(C)c(O[C@H](C)C(=O)O)ccc12 | Active | Active | inactive | – | – | Active | Active | Active | Active | Active | –
CC1(C)S[C@@H]2[C@H](NC(=O)[C@H](N)c3ccccc3)C(=O)N2[C@H]1C(=O)O [AMPICILLIN] | – | – | – | – | – | – | – | – | – | – | Activity [8]: Non-toxic; Activity (Staphylococcus aureus [13]): Active; Activity (Staphylococcus aureus [14]): Active; Activity (Staphylococcus aureus [15]): Active; Activity (Escherichia coli [16]): Active; Activity (Escherichia coli [17]): Active; Activity (Staphylococcus aureus [18]): Active; Activity (Staphylococcus aureus [19]): Active; Activity (Escherichia coli [20]): inactive; Activity (Pseudomonas aeruginosa [21]): inactive
Cc1ncc(CO)c(CNc2ccc(Oc3ccccc3)cc2)c1O | Active | Active | Active | – | Active | Active | – | – | – | – | Activity [8]: Toxic
CCc1cc(=O)oc2c3c(c(C)c(OCC(=O)O)c12)OC(C)(C)C=C3 | inactive | Active | – | inactive | Active | Active | inactive | inactive | Active | Active | –
C[C@@H](NC[C@@H](O)Cn1c2ccccc2c2ccccc21)C(=O)O | inactive | inactive | inactive | inactive | inactive | inactive | – | – | – | – | –
O=C(O)C[C@H](c1ccncc1)c1c[nH]c2ccccc12 | Active | Active | inactive | Active | – | Active | Active | Active | Active | Active | –
CC(=O)C1=C(O)C(=O)N(CCC(=O)O)[C@@H]1c1ccc(C(C)C)cc1 | inactive | Active | inactive | Active | Active | Active | Active | Active | Active | Active | –
O=C(O)C[C@H](NCc1ccco1)C(=O)Cc1ccc(Cl)cc1 | inactive | inactive | inactive | inactive | inactive | – | – | – | – | – | –
O=C(O)CCCNC[C@@H](O)Cn1c2ccccc2c2ccccc21 | Active | Active | Active | – | – | inactive | Active | inactive | inactive | inactive | Activity [8]: Non-toxic
Cc1oc(C(=O)O)cc1COc1ccc2c3c(c(=O)oc2c1C)CCC3 | Active | Active | inactive | inactive | inactive | inactive | – | – | – | – | –
CC(=O)C1C(O)C(=O)N(c2ccc(C(=O)O)cc2)[C@H]1c1ccccc1 (stereo partly specified) | Active | Active | Active | Active | Active | Active | inactive | inactive | inactive | inactive | –
O=C(O)c1cccc(NC(=O)[C@H]2CCCC[C@@H]2C(=O)O)c1 | inactive | inactive | inactive | inactive | – | Active | – | – | – | – | –
CN(C)c1ccc(/C=N/Nc2ccc(S(=O)(=O)O)cc2)cc1 | inactive | inactive | inactive | inactive | – | – | – | – | – | – | –
